From PubChem BioAssay
CXCR6 inh – inhibitors of human CXCR6 receptor | O00574 | AID 602244 | inhibition, % at 20 µM | CHO-K1 PathHunter CXCR6 beta-arrestin, luminescence | 360,000 compounds, 0.36% hits; in the data active = inhibition above about 34%, passing the limit was not always enough;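 note: antagonist mode with CXCL16 agonist at 10 nM final; 0% = 10 nM CXCL16 with DMSO and 100% = unstimulated wells without agonist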
APJ antagonist – blocks the human apelin receptor APJ; P35414; CHO-K1 APJ beta-arrestin complementation, luminescence; inhibition, % at 20 µM; 330,000 compounds, 0.32% hits; AID 2521;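 active = inhibition above about 40% at 20 µM, limit read from the data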;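 note: cells challenged with 10 nM apelin-13 agonist together with compound; plate controls were apelin-13 plus DMSO wells for no effect and DMSO wells lacking apelin-13 for full effect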
APJ ag – agonists of human APJ apelin receptor | CHO-K1 APJ PathHunter beta-arrestin, luminescence; 0% DMSO wells, 100% apelin | activation, % at 20 µM | P35414 | 330,000 compounds, 0.11% hits;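 active = activation more than six SD over the plate average, tested at 20 µM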;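 note: 0% = DMSO alone and 100% = apelin-13 at 10 nM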
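Assay system – PathHunter CHO-K1 APJ (AGTRL-1) beta-arrestin reporter cells · Compound – one dose, 20 µM compound, 1% DMSO · Timing – compound 90 min 25 °C, reagent 1 h · Measured by – luminescence from split beta-galactosidase complementation, Galacton Star/Emerald II substrate · Measure – beta-arrestin recruitment to APJ as agonist activity, luminescent signal · Benchmarks – DMSO vs Apelin-13 10 nM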
EBI2 antag – EBI2 (human) antagonism. EBI2 beta-arrestin recruitment, luminescence, 7a,25-OHC stimulated. inhibition, % at 5 µM. 360,000 compounds, 0.81% hits; in the data active = inhibition above about 38%;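 note: enzyme fragment complementation signal reports receptor beta-arrestin coupling in cells; 0% = agonist plus DMSO wells and 100% = wells without agonist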
Target sequence (P32249 whole entry, looked up, the tested form may be a part): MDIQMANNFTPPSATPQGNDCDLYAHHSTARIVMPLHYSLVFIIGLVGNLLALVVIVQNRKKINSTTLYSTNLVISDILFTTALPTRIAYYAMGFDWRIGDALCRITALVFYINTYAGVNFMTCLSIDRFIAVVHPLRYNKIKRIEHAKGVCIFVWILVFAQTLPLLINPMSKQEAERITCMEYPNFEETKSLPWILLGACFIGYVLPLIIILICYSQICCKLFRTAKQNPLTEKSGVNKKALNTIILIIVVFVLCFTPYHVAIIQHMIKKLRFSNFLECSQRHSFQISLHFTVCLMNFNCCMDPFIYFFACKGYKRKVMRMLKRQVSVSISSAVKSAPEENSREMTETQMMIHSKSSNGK
CCR6 antagonist – CCR6 (human) receptor antagonism. 340,000 compounds, 0.49% hits. inhibition, % at 20 µM. CHO-K1 CCR6 PathHunter beta-arrestin, luminescence, CCL20-stimulated. AID 493098. P51684;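 active = compounds whose inhibition of the agonist-driven luminescence signal at 20 µM reaches about 50%, limit read from the data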;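 note: cells stimulated with CCL20 at 14 nM final; plate controls were DMSO with CCL20 for no effect and DMSO without agonist for full effect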
Target sequence (P51684 whole entry, looked up): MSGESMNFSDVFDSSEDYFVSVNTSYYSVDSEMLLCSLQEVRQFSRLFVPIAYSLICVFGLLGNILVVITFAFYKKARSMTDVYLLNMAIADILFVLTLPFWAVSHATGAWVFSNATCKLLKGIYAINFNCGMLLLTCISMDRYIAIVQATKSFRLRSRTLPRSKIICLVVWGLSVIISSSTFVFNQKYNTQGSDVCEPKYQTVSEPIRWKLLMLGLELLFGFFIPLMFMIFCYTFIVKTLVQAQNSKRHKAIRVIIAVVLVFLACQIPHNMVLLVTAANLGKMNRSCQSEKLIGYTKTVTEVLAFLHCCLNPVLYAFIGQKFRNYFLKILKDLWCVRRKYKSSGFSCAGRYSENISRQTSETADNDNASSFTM
APJ antag conf – confirmation of human APJ apelin receptor antagonists; shares compounds with APJ antagonist; APJ beta-arrestin recruitment, luminescence, antagonist mode; inhibition, % at 20 µM; 950 compounds, 66% hits; in the data active = inhibition above about 50%
CXCR6 confirm – confirmation of human CXCR6 receptor antagonists. 700 compounds, 65% hits. inhibition, % at 20 µM. shares compounds with CXCR6 inh. CHO-K1 CXCR6 PathHunter beta-arrestin, luminescence;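 active = mean inhibition over four retests above 40%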;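 note: receptor stimulated with 10 nM CXCL16 agonist; beta-galactosidase fragment complementation upon beta-arrestin recruitment to receptor; plate controls were CXCL16 plus DMSO for no effect and DMSO without CXCL16 for full effect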
EBI2 conf – EBI2 (human) antagonism, single concentration confirmation | shares compounds with EBI2 antag | EBI2 beta-arrestin luminescence, 7a,25-OHC antagonism | inhibition, % at 5 µM | 2,400 compounds, 29% hits;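 active = inhibition of at least 50%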
EBI2 agonist – activates EBI2, counter-screen for EBI2 antagonists. 2,400 tested, under 10 active. AID 652000. EBI2-expressing cells, agonist mode, luminescence, 60 min; 0% vehicle, 100% 7α,25-dihydroxycholesterol control. shares compounds with EBI2 antag. activation, % at 5 µM;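 active = activation of at least 50%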
bGal counter – counter-screen for EBI2 antagonists: E. coli beta-galactosidase inhibition | inhibition, % at 5 µM | shares compounds with EBI2 antag | 2,400 compounds, 1% hits | purified beta-galactosidase, luminescent Galacton Star, 15 min;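 active = replicate-average signal at least 3 plate SD below neutral wells, shown as high inhibition, flagging enzyme-inhibiting false positives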;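 note: 0% = DMSO wells with enzyme and 100% = wells lacking enzyme; higher means stronger loss of beta-gal luminescence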
Numbers without * were called inactive. Most compounds without a hit are left out; they make up all but 1.5% or so of the library.

Results for Cc1ccc2nc3sc(C(=O)N4CCCc5ccccc54)c(N)c3cc2c1 ?
CXCR6 inh: -3.4; APJ antagonist: 75.9*; APJ ag: -13.3; EBI2 antag: 53.8*; CCR6 antagonist: 18.8; APJ antag conf: -8.2; EBI2 conf: 54.9*; EBI2 agonist: -0.1; bGal counter: 10.3

How did CC1CC(NS(=O)(=O)c2cc3c4c(c2)CCN4C(=O)CC3)CC(C)(C)C1 (centres undefined) do in these assays?
CXCR6 inh: 0.7; APJ antagonist: -4.7; APJ ag: 6.8; EBI2 antag: 7.9; CCR6 antagonist: 17.3

Results for Cc1n[nH]c(C)c1S(=O)(=O)N1CCC(C(=O)N2CCn3c2nc2ccccc23)CC1 ?
CXCR6 inh: 52.0*; APJ antagonist: 66.1*; APJ ag: -12.3; EBI2 antag: 33.6; CCR6 antagonist: 72.7*; APJ antag conf: 100.1*

Results for Cc1cccc(NC(=O)c2ncn3c2C(=O)N(C)CC3)c1 ?
CXCR6 inh: -0.4; EBI2 antag: -1.2

What do the screens show for `CC1CCCCN1S(=O)(=O)c1ccc(C(=O)N(CCCN(C)C)c2nc3ccc(Br)cc3s2)cc1` (centres undefined)?
CXCR6 inh: -11.3; APJ antagonist: 48.1*; APJ ag: 18.4; EBI2 antag: -11.7; CCR6 antagonist: 15.6; APJ antag conf: 36.7

How did C/C(=N\NC(=O)COc1ccccc1-c1ccccc1)c1ccccn1 do in these assays?
CXCR6 inh: 66.4*; APJ antagonist: 61.7*; APJ ag: -9.9; EBI2 antag: 62.0*; CCR6 antagonist: 89.2*; APJ antag conf: 88.2*; CXCR6 confirm: 102.3*; EBI2 conf: 71.4*; EBI2 agonist: -1.5; bGal counter: 5.4

How did COc1ccc(C(=O)N/N=C(\C)c2ccccn2)cc1OC do in these assays?
CXCR6 inh: 50.8*; APJ antagonist: 75.5*; APJ ag: -21.2; EBI2 antag: 58.0*; CCR6 antagonist: 74.8*; CXCR6 confirm: 69.4*; EBI2 conf: 83.9*; EBI2 agonist: -0.7; bGal counter: -0.4

What do the screens show for `CC(C)N(C)c1ncnc2c1ncn2[C@H]1CN(Cc2ccncc2)C[C@@H](CO)O1`?
CXCR6 inh: 2.5; EBI2 antag: 9.9

What do the screens show for `C=CCN1C(=O)/C(=N/n2cnnc2)c2ccccc21`?
CXCR6 inh: 5.7; APJ antagonist: 9.3; APJ ag: -2.9; EBI2 antag: -8.1; CCR6 antagonist: 20.7

How did COCc1ccc(C(=O)NC2CCCN(Cc3ccccc3F)C2)o1 (centres undefined) do in these assays?
CXCR6 inh: -5.1; APJ antagonist: 12.4; APJ ag: -5.0; EBI2 antag: -3.2; CCR6 antagonist: 6.9

What do the screens show for `Cc1ccc(C(=O)CNc2ccc(Br)cc2)cc1`?
CXCR6 inh: 39.2; APJ antagonist: 84.5*; APJ ag: -16.2; EBI2 antag: 73.5*; CCR6 antagonist: 56.1*; APJ antag conf: 102.4*; EBI2 conf: 65.7*; EBI2 agonist: -3.8; bGal counter: 3.7

Results for CC(=O)OCCCNc1cc(Sc2ccc(C)cc2)c2nonc2c1[N+](=O)[O-] ?
CXCR6 inh: 70.7*; APJ antagonist: 71.0*; APJ ag: -7.7; EBI2 antag: 85.3*; CCR6 antagonist: 70.1*; APJ antag conf: 103.2*; EBI2 conf: 45.4; EBI2 agonist: -1.0; bGal counter: 1.8

How did Cn1c(C(=O)N2CCN(c3ccccn3)CC2)cc2ccccc21 do in these assays?
CXCR6 inh: 4.0; APJ antagonist: -7.2; APJ ag: -2.0; EBI2 antag: 32.5; CCR6 antagonist: -1.1

What do the screens show for `CCc1ccc(OCC(=O)Nc2ccncc2)cc1`?
CXCR6 inh: 7.4; APJ antagonist: 10.2; APJ ag: -0.3; EBI2 antag: -6.3; CCR6 antagonist: 7.3

How did Cc1cccc(CN2CCC(C(=O)Nc3ccc(-n4nc(C)cc4C)cc3)CC2)n1 do in these assays?
CXCR6 inh: -7.7; APJ antagonist: -0.9; APJ ag: 0.4; EBI2 antag: 3.0; CCR6 antagonist: 0.1

Results for Cc1nn(-c2ccccc2)c(C)c1/C=C/C(=O)OCC(=O)Nc1ccc(S(N)(=O)=O)cc1 ?
CXCR6 inh: -0.9; APJ antagonist: 4.9; APJ ag: -3.3; EBI2 antag: -1.3; CCR6 antagonist: 9.7

What do the screens show for `O=C(N/N=C/c1ccc(O)c([N+](=O)[O-])c1)C1CC1(c1ccccc1)c1ccccc1` (centres undefined)?
CXCR6 inh: 27.3; APJ antagonist: 40.7*; APJ ag: -4.4; EBI2 antag: 8.5; CCR6 antagonist: 33.8; APJ antag conf: 16.4

How did Cc1occc1-c1nnc(SCC(N)=O)n1Cc1ccccc1 do in these assays?
CXCR6 inh: -2.3; APJ antagonist: -8.5; APJ ag: -1.5; EBI2 antag: 10.4; CCR6 antagonist: 0.1

How did O=C(N/N=C/C(Br)=C\c1ccccc1)c1cccs1 do in these assays?
CXCR6 inh: -7.4; APJ antagonist: -6.6; APJ ag: 2.9; EBI2 antag: 4.4; CCR6 antagonist: 10.6

Results for CC1(C)CC(=O)C(C=Nc2ccc(C(=O)c3ccccc3)cc2N=CC2=C(O)CC(C)(C)CC2=O)=C(O)C1 ?
CXCR6 inh: 103.4*; APJ antagonist: 119.7*; APJ ag: -17.8; EBI2 antag: 74.1*; CCR6 antagonist: 111.0*; APJ antag conf: 155.7*; CXCR6 confirm: 114.5*; EBI2 conf: 93.1*; EBI2 agonist: -5.7; bGal counter: 82.6*

Results for CO[C@H]1CC[C@@]2(C)[C@@H](CC[C@@H]3[C@@H]2CC[C@@]2(C)[C@H]3C[C@H](C(=O)N[C@@H](CCCN=C(N)N)C(=O)NCC(=O)N[C@@H](CC(=O)O)C(N)=O)O[C@]23CCCO3)C1 ?
CXCR6 inh: -7.5; EBI2 antag: -6.3; CCR6 antagonist: 4.1

What do the screens show for `O=C(Nc1ccc(F)cc1)c1nc(S(=O)(=O)Cc2ccccc2)ncc1Cl`?
CXCR6 inh: 61.6*; APJ antagonist: 40.3*; APJ ag: -6.2; EBI2 antag: 41.8; CCR6 antagonist: 77.6*; APJ antag conf: 84.4*; CXCR6 confirm: 67.2*

How did CCOC(=O)C1C(C)N=C2SCC(=O)N2C1c1cccc(Br)c1 (centres undefined) do in these assays?
CXCR6 inh: -2.2; APJ antagonist: 41.1*; APJ ag: -6.4; EBI2 antag: 38.0*; CCR6 antagonist: 22.7; APJ antag conf: 32.9; EBI2 conf: -5.8; EBI2 agonist: -0.6; bGal counter: -11.3
